{"source": "paper PMC4893637", "about": "(Theranostics, 2016)", "key": {"[1]": {"system": "BALB/c nude mouse LNCaP xenograft", "assay": "MicroPET in LNCaP xenograft mouse", "format": "in vivo", "settings": "68Ga-labeled, i.v.", "method_in_brief": "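Purified 68Ga-labelled test conjugates (50 MBq/nmol) were sterile-filtered and 100 µl injected into the tail vein of BALB/c nude mice bearing LNCaP xenografts under 2% sevoflurane. Two tracers were compared in the same mouse. Blocking used 100-fold excess of unlabelled compound, imaged 2 h post-injection.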"}, "[2]": {"molecular_target": "Recombinant human PSMA (rhPSMA) (Homo sapiens, UniProt Q04609)", "sequence (Q04609 whole entry)": "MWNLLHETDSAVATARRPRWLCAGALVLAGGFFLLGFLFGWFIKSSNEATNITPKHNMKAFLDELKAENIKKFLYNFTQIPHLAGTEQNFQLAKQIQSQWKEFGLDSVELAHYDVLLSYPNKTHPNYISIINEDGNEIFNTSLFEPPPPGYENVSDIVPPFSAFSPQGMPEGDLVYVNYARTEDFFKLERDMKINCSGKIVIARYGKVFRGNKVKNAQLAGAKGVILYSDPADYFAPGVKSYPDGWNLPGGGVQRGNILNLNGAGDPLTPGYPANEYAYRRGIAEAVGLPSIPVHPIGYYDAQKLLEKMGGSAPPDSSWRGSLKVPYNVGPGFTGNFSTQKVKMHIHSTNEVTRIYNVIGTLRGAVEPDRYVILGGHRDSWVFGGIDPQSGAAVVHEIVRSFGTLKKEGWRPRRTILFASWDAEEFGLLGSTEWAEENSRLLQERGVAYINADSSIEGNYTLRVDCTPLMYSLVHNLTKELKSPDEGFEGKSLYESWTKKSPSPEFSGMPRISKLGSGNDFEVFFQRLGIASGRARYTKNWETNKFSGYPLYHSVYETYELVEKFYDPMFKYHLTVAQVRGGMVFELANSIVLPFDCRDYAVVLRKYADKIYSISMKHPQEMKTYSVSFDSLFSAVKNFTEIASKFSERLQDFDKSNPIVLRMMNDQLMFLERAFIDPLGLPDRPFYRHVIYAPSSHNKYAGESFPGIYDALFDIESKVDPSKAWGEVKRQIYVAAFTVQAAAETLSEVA", "assay": "NAALADase assay", "format": "biochemical"}, "[3]": {"molecular_target": "PSMA positive LNCaP cells (Homo sapiens, UniProt Q04609)", "sequence (Q04609 whole entry)": "as above", "assay": "Internalization assay on LNCaP cells", "format": "cell-based", "settings": "30 nM radiolabeled compound, 45 min; 177Lu-labeled, except CIM 99mTc-labeled", "method_in_brief": "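Poly-L-lysine-coated wells were seeded with 10⁵ LNCaP cells in RPMI (10% FCS, 1% L-glutamine) and held overnight at 37 °C. Cells took up 30 nM radiolabelled test compound in Opti-MEM for 45 min at 37 °C or 4 °C, with 2-PMPA block or DMSO, in triplicate. Surface-bound tracer came off in two 5-min 50 mM glycine pH 2.8 washes and internalized tracer in 0.3 M NaOH lysate. All fractions were gamma-counted against a ligand standard.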"}}, "data": [{"smiles": "O=C(O)CC[C@H](NC(=O)N[C@@H](CCCCNC(=O)[C@H](Cc1ccc2ccccc2c1)NC(=O)[C@H]1CC[C@H](CNC(=O)CN2CCN(CC(=O)O)CCN(CC(=O)O)CCN(CC(=O)O)CC2)CC1)C(=O)O)C(=O)O", "note": "[DOTA conjugate]", "values": [{"measurement": "Time after which the amount in the tumor begins to decrease", "setting": "[1]", "value": "approximately 15 min"}, {"measurement": "IC50", "setting": "[2]", "value": "0.8 ± 0.3", "unit": "nM"}, {"measurement": "Absolute value of compound inside of the cells (amount internalized)", "setting": "[3]", "value": "3.7 ± 4.6", "unit": "%"}]}]}
